Data: ChEMBL document CHEMBL3351583, “Two-pronged attack: dual inhibition of Plasmodium falciparum M1 and M17 metalloaminopeptidases by a novel series of hydroxamic acid-based inhibitors” (J Med Chem, 2014)
pIC50, pKi: −log10 of the molar value.

Assays:
[1] = biological target: T1, Aminopeptidase N (Plasmodium falciparum FcB1/Columbia, UniProt O96935); experiment: Inhibition of Plasmodium falciparum M1 incubated for 10 mins before H-Leu-NHMec substrate addition by fluorescence assay
T1 sequence (O96935 whole entry): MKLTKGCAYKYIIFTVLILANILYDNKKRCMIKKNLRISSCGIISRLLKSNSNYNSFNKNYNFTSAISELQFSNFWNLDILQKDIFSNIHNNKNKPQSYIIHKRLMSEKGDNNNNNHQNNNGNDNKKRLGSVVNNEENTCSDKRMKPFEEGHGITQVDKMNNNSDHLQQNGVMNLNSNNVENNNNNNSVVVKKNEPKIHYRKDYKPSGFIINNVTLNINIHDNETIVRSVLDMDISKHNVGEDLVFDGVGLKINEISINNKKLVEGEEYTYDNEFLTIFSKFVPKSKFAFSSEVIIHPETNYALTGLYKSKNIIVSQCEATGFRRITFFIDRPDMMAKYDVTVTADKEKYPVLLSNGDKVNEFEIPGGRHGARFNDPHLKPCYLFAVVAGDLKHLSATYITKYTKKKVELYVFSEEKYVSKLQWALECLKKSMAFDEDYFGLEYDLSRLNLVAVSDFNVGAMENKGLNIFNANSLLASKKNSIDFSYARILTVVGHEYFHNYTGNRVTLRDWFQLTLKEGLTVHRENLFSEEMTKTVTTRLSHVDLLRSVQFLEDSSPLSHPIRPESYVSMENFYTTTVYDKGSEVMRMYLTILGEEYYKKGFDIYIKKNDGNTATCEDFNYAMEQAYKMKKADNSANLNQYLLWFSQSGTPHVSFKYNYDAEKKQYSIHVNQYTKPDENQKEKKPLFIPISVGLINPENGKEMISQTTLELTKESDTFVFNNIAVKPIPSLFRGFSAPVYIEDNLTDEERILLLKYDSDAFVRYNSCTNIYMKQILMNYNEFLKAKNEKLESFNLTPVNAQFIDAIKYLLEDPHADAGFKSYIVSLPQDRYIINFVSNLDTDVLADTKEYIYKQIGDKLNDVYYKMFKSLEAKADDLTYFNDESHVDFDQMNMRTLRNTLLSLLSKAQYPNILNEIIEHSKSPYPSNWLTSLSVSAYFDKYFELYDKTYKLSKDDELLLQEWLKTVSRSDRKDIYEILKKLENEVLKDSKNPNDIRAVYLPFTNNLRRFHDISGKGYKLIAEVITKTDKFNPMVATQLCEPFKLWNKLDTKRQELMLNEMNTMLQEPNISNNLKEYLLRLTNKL
Summary of the method: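 Recombinant PfA-M1 (E. coli, Ni-NTA then size exclusion) preincubated with inhibitor (0-500 μM) 10 min in 100 mM Tris pH 8.0 at 37 °C, then H-Leu-NHMec added below Km. NHMec release read at ex 355/em 460 nm to steady-state velocity; Ki from Dixon plots of 1/V against inhibitor concentration.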

[2] = biological target: T2, Leucine aminopeptidase (Plasmodium falciparum 3D7, UniProt Q8IL11); experiment: Inhibition of Plasmodium falciparum M17 incubated for 10 mins before H-Leu-NHMec substrate addition by fluorescence assay
T2 sequence (Q8IL11 whole entry): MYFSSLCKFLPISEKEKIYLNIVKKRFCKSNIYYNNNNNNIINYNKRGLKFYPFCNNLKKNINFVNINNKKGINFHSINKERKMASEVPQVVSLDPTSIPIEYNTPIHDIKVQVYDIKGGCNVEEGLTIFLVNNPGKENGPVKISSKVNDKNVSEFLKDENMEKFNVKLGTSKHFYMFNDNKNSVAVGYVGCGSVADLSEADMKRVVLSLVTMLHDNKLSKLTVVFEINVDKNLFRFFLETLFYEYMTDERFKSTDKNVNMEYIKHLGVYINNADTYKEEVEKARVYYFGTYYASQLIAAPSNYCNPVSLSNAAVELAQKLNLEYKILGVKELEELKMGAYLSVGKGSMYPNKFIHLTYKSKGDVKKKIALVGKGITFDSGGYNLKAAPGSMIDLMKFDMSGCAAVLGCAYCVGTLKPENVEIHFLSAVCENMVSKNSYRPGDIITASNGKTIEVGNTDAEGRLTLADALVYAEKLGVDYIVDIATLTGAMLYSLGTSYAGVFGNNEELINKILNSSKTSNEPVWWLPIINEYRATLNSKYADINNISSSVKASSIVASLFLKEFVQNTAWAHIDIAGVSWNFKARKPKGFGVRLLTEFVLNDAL
Summary of the method: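 Recombinant PfA-M17 purified from E. coli by Ni-NTA and gel filtration; 10 min inhibitor preincubation (0-500 μM) in 50 mM Tris pH 8.0, 2 mM CoCl₂, 37 °C, before H-Leu-NHMec at sub-Km level. Fluorescence (355/460 nm) followed to final steady-state velocity; Ki obtained by Dixon plot.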

[3] = system: HEK293; experiment: Cytotoxicity against HEK293 cells assessed as growth inhibition up to 40 uM after 72 hrs by resazurin based assay; assay type: cell-based; conditions: human, hek293, 72 h
Summary of the method: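 HEK293 in DMEM plus 10% FCS, seeded 2000 cells/well, adhered overnight, then dosed to top final 40 μM, 0.4% DMSO, 72 h at 37 °C, 5% CO₂. Medium replaced with 44 μM resazurin in serum-free DMEM, 4-6 h more, fluorescence 530/595 nm; % growth against 40 μM puromycin and 0.4% DMSO controls; IC50 by variable-slope nonlinear regression.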

[4] = system: Plasmodium falciparum; experiment: Antimalarial activity against Plasmodium falciparum 3D7 assessed as parasite growth inhibition after 72 hrs by DAPI staining based confocal microscopy; assay type: functional, organism-based; conditions: 3D7, 72 h
Summary of the method: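 Sorbitol-synchronised 3D7 rings (2% parasitaemia, 0.3% haematocrit) in RPMI/Hepes/hypoxanthine/AlbuMAX II exposed to three-step log dilutions from 40 μM top, final 0.4% DMSO, 72 h at 37 °C, 5% CO₂. Saponin/Triton X/EDTA buffer with DAPI added, overnight RT, confocal imaging counts parasites; % growth versus 2 μM artemisinin and 0.4% DMSO controls; IC50 by variable-slope nonlinear regression.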

| SMILES | pKi [1] | pKi [2] | Activity [3] | pIC50 [4] |
| --- | --- | --- | --- | --- |
| CC(C)(C)OC(=O)NC(C(=O)O)c1ccc(-n2cccn2)cc1 (stereo unspecified) | < 3.30 | 3.33 | Non-toxic | – |
| CC(C)(C)C(=O)NC(C(=O)NO)c1ccc(-n2cccn2)cc1 (stereo unspecified) | 6.15 | 7.55 | Non-toxic | 6.64 |
| Cl.NC(C(=O)NO)c1ccc(-n2cccn2)cc1 (stereo unspecified) | 4.13 | 4.07 | Non-toxic | – |
| CCC(=O)NC(C(=O)NO)c1ccc(-n2cccn2)cc1 (stereo unspecified) | 4.38 | 7.80 | Non-toxic | 6.34 |
| CC(C)(C)NC(=O)NC(C(=O)NO)c1ccc(-n2cccn2)cc1 (stereo unspecified) | 4.82 | 7.42 | Non-toxic | 6.22 |
| Cl.NC(C(=O)O)c1ccc(-n2cccn2)cc1 (stereo unspecified) | < 3.30 | < 3.30 | Non-toxic | – |
| Nc1cccc(C(=O)NC(C(=O)NO)c2ccc(-n3cccn3)cc2)c1 (stereo unspecified) | 5.26 | 7.85 | Non-toxic | 6.63 |
| CC(C)(C)OC(=O)NC(C(=O)NO)c1ccc(-n2cccn2)cc1 (stereo unspecified) | 6.10 | 7.52 | Non-toxic | 6.11 |
| CC(C)C(=O)NC(C(=O)NO)c1ccc(-n2cccn2)cc1 (stereo unspecified) | 4.91 | 7.28 | Non-toxic | 6.27 |

Second part, led by results:

| pKi [1] | pKi [2] | SMILES | Activity [3] | pIC50 [4] |
| --- | --- | --- | --- | --- |
| 5.40 | 7.46 | O=C(NC(C(=O)NO)c1ccc(-n2cccn2)cc1)c1cccc(F)c1 (stereo unspecified) | Non-toxic | 6.37 |
| 5.13 | 7.96 | Nc1ccc(C(=O)NC(C(=O)NO)c2ccc(-n3cccn3)cc2)cc1 (stereo unspecified) | Non-toxic | 6.64 |
| 5.72 | 8.10 | O=C(NC(C(=O)NO)c1ccc(-n2cccn2)cc1)c1ccccc1F (stereo unspecified) | Non-toxic | 6.45 |
| 3.95 | 7.72 | CC(=O)NC(C(=O)NO)c1ccc(-n2cccn2)cc1 (stereo unspecified) | Non-toxic | 6.21 |
| 4.64 | 6.81 | O=C(NC(C(=O)NO)c1ccc(-n2cccn2)cc1)c1ccccc1 (stereo unspecified) | Non-toxic | – |
| 4.95 | 7.92 | O=C(NC(C(=O)NO)c1ccc(-n2cccn2)cc1)c1ccc(F)cc1 (stereo unspecified) | Non-toxic | 6.15 |
